In ChEMBL document CHEMBL4325891 (Eur J Med Chem, 2019):
Active and inactive are the calls of the source. No cut-off for these calls is given here. Where a SMILES comes first, the peptide text is derived from it. The star is where a group is joined. Doxorubicin(Traut) = COc1cccc2c1C(=O)c1c(O)c3c(c(O)c1C2=O)C[C@@](O)(C(=O)CO)C[C@@H]3O[C@H]1C[C@H](NC(=N)CCCS*)[C@H](O)[C@H](C)O1; βAla = NCCC(=O)O

How the values were obtained:
C2C12 [1] = assay: Induction of ROS generation in mouse C2C12 cells at 0.5 uM after 72 hrs by H2DCFDA staining based flow cytometry relative to control; assay type: cell-based; settings: c2c12, 72 h
[2] = Drug uptake in human SKOV3 cells nucleus at 5 uM after 1 to 24 hrs by DAPI staining based fluorescence microscopic method; assay type: ADME, subcellular; settings: sk-ov-3, 5 µM
Method in brief: (§1)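 1×10^4 cells per chamber were allowed to attach and then cultured overnight. Compounds were added at 5 μM final in fresh medium for 1 h or 24 h, with untreated cells as control. Cells were then washed with DPBS and fixed in 4% paraformaldehyde for 30 min.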

[3] = Drug uptake in human HT1080 cells at 50 uM after 3 hrs by flow cytometry; assay type: ADME, cell-based; settings: ht-1080, 3 h
[4] = Cytotoxicity against mouse C2C12 cells assessed as cell viability at 5 uM after 72 hrs by MTT assay relative to control; assay type: cell-based; settings: read-out: Activity
Method in brief: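 C2C12 mouse myoblasts grown in DMEM with 10% FBS, seeded at 10,000 cells/well 24 h before dosing. Compound exposure for 72 h at 37 °C, then MTT read-out. Viability expressed relative to untreated control, set at 100%. Run in triplicate.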

[5] = Drug uptake in human SKOV3 cells at 50 uM after 3 hrs by flow cytometry; assay type: ADME, cell-based; settings: sk-ov-3, 3 h
C2C12 [6] = assay: Induction of FeCl2-mediated ROS generation in mouse C2C12 cells at 0.5 uM after 72 hrs by H2DCFDA staining based flow cytometry relative to control; assay type: cell-based; settings: c2c12, 72 h
Method in brief: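 C2C12 cells were seeded in DMEM with 10% FBS and cultured 24 h. They were then incubated 72 h in serum-free DMEM with 10 μM Fe²⁺ (FeCl₂), with or without compound at 0.5 μM. Cells were harvested and stained with 10 μM H₂DCFDA in HBSS for 30 min at 37 °C before flow cytometry. The mean signal of 5000 cells is expressed as fold of control; experiments were done twice.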

[7] = Drug uptake in human MDA-MB-468 cells nucleus at 5 uM after 1 to 24 hrs by DAPI staining based fluorescence microscopic method; assay type: ADME, subcellular; settings: mda-mb-468, 5 µM; method in brief: as §1
[8] = Drug uptake in human MCF7 cells nucleus at 5 uM after 1 to 24 hrs by DAPI staining based fluorescence microscopic method; assay type: ADME, subcellular; settings: mcf7, 5 µM; method in brief: as §1
[9] = Drug uptake in human HT1080 cells nucleus at 5 uM after 1 to 24 hrs by DAPI staining based fluorescence microscopic method; assay type: ADME, subcellular; settings: ht-1080, 5 µM; method in brief: as §1
CCRF-CEM [10] = assay: Inhibition of cell proliferation in human CCRF-CEM cells at 5 uM after 72 hrs by MTT or MTS assay relative to control; assay type: functional
Method in brief: (§2)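 Seeding was 5000 cells/well for HEK-293, SKOV-3 and HT-1080, and 50,000 for CCRF-CEM, 24 h before dosing. CCRF-CEM was grown in RPMI and the others in EMEM with 10% FBS. Compounds were given at 5 μM for 24 or 72 h at 37 °C, with water/0.025% DMSO as negative control. Adherent lines received fresh medium before adding MTT (595 nm) or MTS (490 nm). Background-corrected OD is expressed as percent of control; triplicate runs.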

[11] = Drug uptake in human SKOV3 cells at 5 uM after 3 hrs by flow cytometry; assay type: ADME, cell-based; settings: sk-ov-3, 3 h
Method in brief: (§3)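 Adherent cells were plated at 5×10^4 per well in serum-free medium and left overnight, then exposed to 5 μM compound for 3 h at 37 °C, with untreated cells as control. Cells were washed with DPBS, trypsinised for 5 min and washed twice. Flow cytometry read the Texas Red channel, giving the mean fluorescence of 10,000 cells, in triplicate.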

[12] = Inhibition of cell proliferation in HEK293 cells at 5 uM after 24 hrs by MTT or MTS assay relative to control; assay type: cell-based; settings: human
SK-OV-3 [13] = assay: Inhibition of cell proliferation in human SKOV3 cells at 5 uM after 72 hrs by MTT or MTS assay relative to control; assay type: functional; settings: SK-OV-3, 72 h
SK-OV-3 [14] = assay: Inhibition of cell proliferation in human SKOV3 cells at 5 uM after 24 hrs by MTT or MTS assay relative to control; assay type: functional; settings: SK-OV-3, 24 h
[15] = Drug uptake in human HT1080 cells at 5 uM after 3 hrs by flow cytometry; assay type: ADME, cell-based; settings: ht-1080, 3 h; method in brief: as §3
CCRF-CEM [16] = assay: Inhibition of cell proliferation in human CCRF-CEM cells at 5 uM after 24 hrs by MTT or MTS assay relative to control; assay type: functional; method in brief: as §2
HT-1080 [17] = assay: Inhibition of cell proliferation in human HT1080 cells at 5 uM after 24 hrs by MTT or MTS assay relative to control; assay type: functional; settings: for inhibition at 5 µM: HT-1080, 24 h; method in brief: as §2
HT-1080 [18] = assay: Inhibition of cell proliferation in human HT1080 cells at 5 uM after 72 hrs by MTT or MTS assay relative to control; assay type: functional; settings: for inhibition at 5 µM: HT-1080, 72 h
[19] = Inhibition of cell proliferation in HEK293 cells at 5 uM after 72 hrs by MTT or MTS assay relative to control; assay type: cell-based; settings: human; method in brief: as §2
[20] = Drug uptake in HEK293 cells at 50 uM after 3 hrs by flow cytometry; assay type: ADME, cell-based; settings: human, hek293, 3 h
[21] = Drug uptake in human CCRF-CEM cells at 50 uM after 3 hrs by flow cytometry; assay type: ADME, cell-based

Compound	fold change (FC) (C2C12 [1])	Drug uptake [2]	Drug uptake [3]	viability at 72 h, 5 µM [4] [%]	Drug uptake [7]	Drug uptake [8]	Drug uptake [9]	inhibition at 5 µM (CCRF-CEM [10]) [%]	inhibition at 24 h, 5 µM [12] [%]	inhibition at 5 µM (SK-OV-3 [13]) [%]	inhibition at 5 µM (SK-OV-3 [14]) [%]	inhibition at 5 µM (CCRF-CEM [16]) [%]	inhibition at 5 µM (HT-1080 [17]) [%]	inhibition at 72 h, 5 µM [19] [%]	inhibition at 5 µM (HT-1080 [18]) [%]	further results
COc1cccc2c1C(=O)c1c(O)c3c(c(O)c1C2=O)C[C@@](O)(C(=O)CO)C[C@@H]3O[C@H]1C[C@H](NC(=N)CCCSSC[C@@H]2NC(=O)[C@H](CCCNC(=N)N)NC(=O)[C@H](Cc3c[nH]c4ccccc34)NC(=O)[C@H](CCCNC(=N)N)NC(=O)[C@H](Cc3c[nH]c4ccccc34)NC(=O)[C@H](CCCCNC(=O)CCN)NC(=O)[C@H](Cc3c[nH]c4ccccc34)NC(=O)[C@H](CCCNC(=N)N)NC(=O)[C@H](Cc3c[nH]c4ccccc34)NC(=O)[C@H](CCCNC(=N)N)NC2=O)[C@H](O)[C@H](C)O1 (cyclo(C(Doxorubicin(Traut))RWRWK(βAla)WRWR))	1.05	Active	Active	71	Active	Active	Active	–	–	–	–	–	–	–	–	Drug uptake [5]: Active; Activity (C2C12 [6]): Non-Toxic
COc1cccc2c1C(=O)c1c(O)c3c(c(O)c1C2=O)C[C@@](O)(C(=O)CO)C[C@@H]3O[C@H]1C[C@H](N)[C@H](O)[C@H](C)O1 [DOXORUBICIN]	1.09	Active	–	28.6	Active	Active	Active	69	57	51	66 to 76	45	66	–	–	Drug uptake [11]: Active; fold change (FC) (C2C12 [6]): 3.48; Drug uptake [15]: Active; inhibition (HT-1080 [18]): inactive
N=C(N)NCCC[C@@H]1NC(=O)[C@H](CS)NC(=O)[C@H](CCCNC(=N)N)NC(=O)[C@H](Cc2c[nH]c3ccccc23)NC(=O)[C@H](CCCNC(=N)N)NC(=O)[C@H](Cc2c[nH]c3ccccc23)NC(=O)[C@H](CCCCNC(=O)CCN)NC(=O)[C@H](Cc2c[nH]c3ccccc23)NC(=O)[C@H](CCCNC(=N)N)NC(=O)[C@H](Cc2c[nH]c3ccccc23)NC1=O (cyclo(CRWRWK(βAla)WRWR))	–	–	–	–	–	–	–	–	–	–	–	–	–	–	–	inhibition (CCRF-CEM [10]): inactive; inhibition (CCRF-CEM [16]): inactive; inhibition (HT-1080 [17]): inactive
COc1cccc2c1C(=O)c1c(O)c3c(c(O)c1C2=O)C[C@@](O)(C(=O)CO)C[C@@H]3O[C@H]1C[C@H](NC(=N)CCCSSc2ccccn2)[C@H](O)[C@H](C)O1	–	Active	Active	–	Active	Active	Active	73	66	39	72	46	80	60	68	Drug uptake [20]: Active; Drug uptake [21]: Active
COc1cccc2c1C(=O)c1c(O)c3c(c(O)c1C2=O)C[C@@](O)(C(=O)CO)C[C@@H]3O[C@H]1C[C@H](NC(=N)CCCS)[C@H](O)[C@H](C)O1	–	Active	–	–	Active	Active	Active	73	61	42	–	48	62	64	68	–
